Laboratory results published in the RNAGym collection of RNA variant scans (doi:10.1126/science.aae0568).
Fewer inactive variants are shown than the library holds.

B1: tRNA (parent)
chain: GUUCCGUUGGCGUAAUGGUAACGCGUCUCCCUCCUAAGGAGAAGACUGCGGGUUCGAGUCCCGUACGGAACG

Variants of: B1
Assay: yeast fitness relative to wild type (ratio to wild type); higher = fitter; tRNA-Arg(CCU), competitive growth, 37 C, YPD
Procedure, shortened: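 A pool of Saccharomyces cerevisiae strains, each with a tRNA-Arg(CCU) gene variant at the native genomic locus, was competed in YPD at 37°C for 24 hours across six parallel replicates. The variants had been chemically synthesised at a 3% per-site mutation rate over 69 sites, and gene amplicons before and after competition were read by 100-nucleotide paired-end sequencing. Darwinian fitness relative to wild type rested on changes in genotype frequencies. Genotypes required ≥ 100 starting reads, and estimates < 0.5 were set to 0.5.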
For C11G G23A C34G, the yeast fitness was no more than 0.5.
For A20C C24A G56A C62U A70C, the yeast fitness was 0.588.
G23A U26G A65C gave a yeast fitness of no more than 0.5.
G23A C29A G48A C55A gave a yeast fitness of no more than 0.5.
With C24U A57G A65U the yeast fitness was 0.513.
U3A C49U A69U gave a yeast fitness of 0.759.
A36C G52A gave a yeast fitness of no more than 0.5.
With A14C C24A G67A the yeast fitness was no more than 0.5.
Variant U26C A42U A69C has a yeast fitness of 0.669.
A20G C22U G67U showed a yeast fitness of 0.559.
U8A A14U A15G U32C A57U showed a yeast fitness of 0.599.
C4U A20U U35A G38A gave a yeast fitness of no more than 0.5.
Variant C24U U35A A42G A69U has a yeast fitness of no more than 0.5.
Work on C11A G23C C33U A43U A45C G58A A69C yielded a yeast fitness of no more than 0.5.
C4A C24G U28A U35C C49U gave a yeast fitness of 0.542.
A15C A43U A65G showed a yeast fitness of 0.583.
Work on C4A C5A G41C G56A C62U A65C yielded a yeast fitness of no more than 0.5.
Variant A20G C29A C34G A42C C49G G68A has a yeast fitness of no more than 0.5.
G52A U54A showed a yeast fitness of 0.537.
Variant C22G C27U A70U has a yeast fitness of 0.678.
In the case of C11G G39C C61U, the yeast fitness is reported as no more than 0.5.
Work on C49G U53C C60A yielded a yeast fitness of no more than 0.5.
Variant G6A C24A has a yeast fitness of 0.654.
Variant G6C C49U U53C C61G has a yeast fitness of no more than 0.5.
With U2G C11G C46G G51C U53A the yeast fitness was no more than 0.5.
C33U G38A C46U gave a yeast fitness of 0.562.
For U2C U3C C22U C34U, the yeast fitness was no more than 0.5.
Work on C11A A45U G50U U54C U64A yielded a yeast fitness of no more than 0.5.
Work on C4G C24U A40G yielded a yeast fitness of no more than 0.5.
In the case of A40U C62U, the yeast fitness is reported as 0.87.
U16G A20U G38A G67A A69U showed a yeast fitness of no more than 0.5.
With C24G C27U A37G the yeast fitness was 0.536.
With C22G C29U the yeast fitness was 0.838.
In the case of C5U G9C A36G C60G A70G, the yeast fitness is reported as no more than 0.5.
Variant C29U U32C G51C has a yeast fitness of no more than 0.5.
With U2A the yeast fitness was 0.988.
Variant A36G C61G A69G has a yeast fitness of 0.56.
Variant U8C U13A A65G has a yeast fitness of 0.716.
C24U C55U G68C showed a yeast fitness of 0.552.
In the case of G39C A45G, the yeast fitness is reported as 0.661.
For C5A G17C C22U C60G C61U, the yeast fitness was 0.947.
For A14C C22A U59C C62A, the yeast fitness was no more than 0.5.
With A21C U28G A43C G52C the yeast fitness was no more than 0.5.
Variant U3C G6C C46A has a yeast fitness of 0.645.
Work on U28C C31U C60U yielded a yeast fitness of no more than 0.5.
U35C C66G gave a yeast fitness of 0.657.
In the case of U16G C33U G44C, the yeast fitness is reported as no more than 0.5.
For U8A G18C C24A C29U U32C, the yeast fitness was no more than 0.5.
For G17A G58A, the yeast fitness was 0.794.
In the case of G18C C30U A45U, the yeast fitness is reported as 0.549.
Work on C5G A20U A65G yielded a yeast fitness of 0.65.
With C4U A15U U28C A57G the yeast fitness was no more than 0.5.
U3C A14U U16G U19A A42G C61G gave a yeast fitness of no more than 0.5.
A15U G52A gave a yeast fitness of 0.606.
Work on C5A C31A C55A C61A G63A G67U yielded a yeast fitness of no more than 0.5.
Work on C4A C24U A36U G39C C46G C55A C66G yielded a yeast fitness of no more than 0.5.
For C5G C29U C66U, the yeast fitness was 0.57.
U59A C66G gave a yeast fitness of 0.669.
Work on C27U A40C G58A yielded a yeast fitness of 0.626.
Variant A37C G44C G52C G58A has a yeast fitness of no more than 0.5.
A15G G48C gave a yeast fitness of 0.841.
G6A U13C gave a yeast fitness of 0.937.
In the case of U26A G44C C55U G67U, the yeast fitness is reported as 0.759.
Work on A15C U16C C34G C46A C61U C66G yielded a yeast fitness of no more than 0.5.
G10A C22G A37G G38A G51C U53G showed a yeast fitness of no more than 0.5.
With A15C C49U U54C C55G U64C the yeast fitness was no more than 0.5.
With G6C C27A C30G G41C C61G C62U A69U the yeast fitness was no more than 0.5.
C5U G38C G48C G52A showed a yeast fitness of no more than 0.5.
G17A G48C C62A gave a yeast fitness of 0.549.
Variant C29U A45C U54A C55A has a yeast fitness of no more than 0.5.
With C11U C49G A57G the yeast fitness was no more than 0.5.
With C24G C49U C55G the yeast fitness was no more than 0.5.
In the case of C11A C30U C49G, the yeast fitness is reported as 0.579.
For C49U C60A C61A, the yeast fitness was 0.574.
With C11U C22G U47C U53G the yeast fitness was no more than 0.5.
In the case of C27A A36G G68A, the yeast fitness is reported as no more than 0.5.
U8A A21G gave a yeast fitness of 0.681.
With G38U A40G C49U the yeast fitness was no more than 0.5.
U28C C33G G38A U64G showed a yeast fitness of no more than 0.5.
With C11A C22U U54C the yeast fitness was no more than 0.5.
Variant C4U U8A U13C A57C has a yeast fitness of no more than 0.5.
Work on C4G G6A U47A yielded a yeast fitness of 0.61.
With C11G A45U U64C the yeast fitness was no more than 0.5.
In the case of C49G U53A A70G, the yeast fitness is reported as no more than 0.5.
Variant C22A G23C has a yeast fitness of 0.535.
C11U C60U C62U showed a yeast fitness of no more than 0.5.
For C29U A42U A43U C55G, the yeast fitness was 0.545.
In the case of C5U G50C A70U, the yeast fitness is reported as 0.575.
In the case of G9C G23A A36C, the yeast fitness is reported as 0.777.
In the case of G10C C49U, the yeast fitness is reported as 0.613.
Work on C11U C24G C33G yielded a yeast fitness of 0.541.
In the case of C4G U32C A45U, the yeast fitness is reported as 0.537.
With C5A G63U the yeast fitness was 0.722.
With U19A G41C A70U the yeast fitness was no more than 0.5.
Work on U8C A14U C30A C66U A70G yielded a yeast fitness of 0.546.
Work on G10C G18C C22U U26G C30U A40G yielded a yeast fitness of no more than 0.5.
Work on U26A A70G yielded a yeast fitness of 0.924.
C27A A40G A69U gave a yeast fitness of 0.582.
For C34A G50C G51A C61G, the yeast fitness was no more than 0.5.
C5U A20U C49G A69C showed a yeast fitness of no more than 0.5.
In the case of G6C U13C C31G C33A, the yeast fitness is reported as no more than 0.5.
A36C C55U C66A showed a yeast fitness of no more than 0.5.
Variant C5A C11A G17C A43G has a yeast fitness of no more than 0.5.
For C24G G50A, the yeast fitness was 0.616.
In the case of A37C G52A U53A, the yeast fitness is reported as 0.566.
With A14C A36G G41A G48C U59C the yeast fitness was 0.7.
In the case of U19G C46G A57C, the yeast fitness is reported as no more than 0.5.
Work on A14C A21U C24A A37U A45U yielded a yeast fitness of no more than 0.5.
For G9A C24G, the yeast fitness was 0.594.
Variant U26C C30U has a yeast fitness of 0.67.
A15G U26G C55U A69U A70C gave a yeast fitness of no more than 0.5.
G41A A42C A65C gave a yeast fitness of 0.565.
C5G A42C gave a yeast fitness of 0.814.
With C22U G23A G48A A65U the yeast fitness was no more than 0.5.
For U28A G67C, the yeast fitness was 0.774.
In the case of A14C C61U C66G, the yeast fitness is reported as 0.522.
In the case of C22G C49G, the yeast fitness is reported as 0.664.
A37C G44C gave a yeast fitness of 0.758.
With G6A C24G G39C C61U C66U the yeast fitness was no more than 0.5.
In the case of A36U A43C U53C, the yeast fitness is reported as no more than 0.5.
C27G C30G C49U C62U G67A gave a yeast fitness of no more than 0.5.
With G9C C27G C29G A36C the yeast fitness was no more than 0.5.
Work on C11U C55A C62U yielded a yeast fitness of no more than 0.5.
For C31G A43G, the yeast fitness was 0.982.
With U13C A15G the yeast fitness was 0.903.
In the case of C4U C11G G56C, the yeast fitness is reported as no more than 0.5.
U26C C31U showed a yeast fitness of 1.07.
With G12A C27U U32A the yeast fitness was 0.702.
G25C C49U G51A A65C A69C showed a yeast fitness of no more than 0.5.
Variant A20U U32C A43G has a yeast fitness of 0.659.
C22U C30U C33U A45C gave a yeast fitness of 0.548.
For C22U U35C A37C, the yeast fitness was no more than 0.5.
In the case of C34G G39A, the yeast fitness is reported as 0.703.
C11U C31G C34G A43U G68C A69G gave a yeast fitness of 0.532.
C22U G25C U28C A36G G51A G67A showed a yeast fitness of no more than 0.5.
Variant C60G C66A has a yeast fitness of 0.541.
Variant C60G C66U has a yeast fitness of 0.599.
For A14U G17C C24A C30G, the yeast fitness was 0.524.
G9C G52U showed a yeast fitness of 0.502.
C4U G9A C22G A42U G68C showed a yeast fitness of no more than 0.5.
In the case of C11G U13A U16G U26A A65G, the yeast fitness is reported as no more than 0.5.
Variant C30G A42U G51C has a yeast fitness of no more than 0.5.
In the case of G10A C11A U16G G38A A42U, the yeast fitness is reported as no more than 0.5.
U2A U8C A42U gave a yeast fitness of 0.64.
U13A U28A U47G showed a yeast fitness of 0.528.
In the case of A15C A20C A65U, the yeast fitness is reported as no more than 0.5.
With U3G A14G C62A the yeast fitness was 0.603.
C46A G67A gave a yeast fitness of 0.88.
In the case of C24U C27G, the yeast fitness is reported as 0.602.
U59G G67A showed a yeast fitness of 0.796.
For C4U U19A A42C, the yeast fitness was 0.825.
In the case of C22A C55G, the yeast fitness is reported as 0.63.
G12C A37G G38A A45U gave a yeast fitness of 0.506.
Work on U2A U3G C34U yielded a yeast fitness of no more than 0.5.
U13A C22G C24A C46G C55U C61A gave a yeast fitness of no more than 0.5.
C4G G6A showed a yeast fitness of 0.977.
With C29G C46U the yeast fitness was 0.611.
C5G G51A G68A gave a yeast fitness of no more than 0.5.
Variant C31G A37U has a yeast fitness of 0.728.
U47A G51A C55U showed a yeast fitness of 0.642.
With A15G A20U C34A the yeast fitness was no more than 0.5.
For A45C G58C, the yeast fitness was 1.06.
For U2A A40U G48C, the yeast fitness was no more than 0.5.
In the case of C24U U26C A40C, the yeast fitness is reported as 0.572.
Variant G44C G56C has a yeast fitness of 0.58.
U3G C31A G41A showed a yeast fitness of no more than 0.5.
Variant G12C C24G C60A has a yeast fitness of no more than 0.5.
